# Published values gathered from unrelated publications.
# Each line is one published result; the experiments were not run side by side.
# Target: Cyclin-dependent kinase 9 (CDK9, Homo sapiens, UniProt P50750)
SMILES,observed,method,concentration,remaining binding
CN(c1ccnc(CNc2nc(Nc3ccc4c(c3)CC(=O)N4)ncc2C(F)(F)F)n1)S(C)(=O)=O,cell-free assay,competition with immobilised ligand,1 µM,84%
Nc1ncc2c(n1)-c1c([nH]c3ccc(C#CC4CC4)cc13)CCCC2,binding,competition with immobilised ligand,1 µM,91%
O=C(c1ccc(Nc2ncc(Cl)c(-c3cc4ccccc4s3)n2)cc1)N1CCC(N2CCCC2)CC1,binding,competition with immobilised ligand,1 µM,82%
CS(=O)(=O)N1CCCC(NC(=O)[C@H](CCC2CCCCC2)NC(=O)c2ccc(CNc3ncnc4c3nnn4-c3ccccc3)cc2)C1 (some centres unmarked),cell-free assay,competition with immobilised ligand,0.1 µM,87%
O=C(c1ccc(Nc2ncc(Cl)c(-c3ccc(Cl)s3)n2)cc1)N1CCC(N2CCCC2)CC1,binding,competition with immobilised ligand,1 µM,68%
COc1ccnn2ncc(-c3ccnc(N(C)C)n3)c12,binding,,1 µM,100%
Cc1nccc(COC(=O)N2C[C@@H]3[C@@H](CNC(=O)c4ccc5[nH]nnc5c4)[C@@H]3C2)n1,cell-free assay,competition with immobilised ligand,1 µM,100%
c1cncc(-c2cccc(Nc3nccc(NC4CCCCC4)n3)c2)c1,binding,competition with immobilised ligand,10 µM,63%
c1cnn2ncc(-c3ccnc(N4CCC45COC5)n3)c2c1,binding,,1 µM,93%
C[C@@H]1CN(c2ccc3ncc(-c4ccc5[nH]nc(C6CC6)c5c4)n3n2)C[C@H](C)O1,binding,competition with immobilised ligand,50 nM,79%
CC1CCCN1c1nccc(-c2cnn3ncccc23)n1 (centres unmarked),binding,,1 µM,100%
Nc1c(C(=O)NCc2ccc(C(=O)NCCCC3CCCCC3)cc2)cnn1-c1ccccc1,cell-free assay,competition with immobilised ligand,0.1 µM,100%
CN(c1nccc(-c2cnn3ncccc23)n1)C1CC1,binding,,1 µM,100%
O=C(c1ccc(Nc2nccc(-c3cc4ccccc4s3)n2)cc1)N1CCC(N2CCCC2)CC1,binding,competition with immobilised ligand,1 µM,85%
O=C(O)[C@H]1[C@H](Cn2nnc3ccccc3c2=O)CC[C@@H]1C(=O)c1ccc(OCCC2CCOCC2)cc1,cell-free assay,competition with immobilised ligand,1 µM,72%
CN(C)c1nccc(-c2cnc3ncccn23)n1,binding,,1 µM,100%
O=C(NCC1CCOCC1)c1n[nH]cc1NC(=O)c1c(F)cccc1F,binding,competition with immobilised ligand,1 µM,83%
COc1cnc(Nc2cccc(S(N)(=O)=O)c2)nc1N1CCN(c2ccccc2)CC1,binding,competition with immobilised ligand,1 µM,100%
FC(F)(F)Oc1cccc(-c2cnc3ccc(-c4ccncc4)nn23)c1,cell-free assay,competition with immobilised ligand,5 µM,89%
C[C@@H](c1cccc(C#N)c1)n1cc(Cl)cc(C(N)=O)c1=N,cell-free assay,competition with immobilised ligand,1 µM,91%
C[C@@H]1CCN(c2nccc(-c3cnn4ncccc34)n2)C1,binding,,1 µM,87%
NS(=O)(=O)c1cc(NC(=O)C2(c3ccccc3Cl)CC2)ccc1Oc1cccc(Cl)c1,cell-free assay,competition with immobilised ligand,1 µM,78%
CCN1CCN(Cc2ccc(C(=O)Nc3ccc(C)c(Oc4ccc5c(c4)CC(=O)N5)c3)cc2C(F)(F)F)CC1,binding,competition with immobilised ligand,1 µM,100%
